The values below come from ChEMBL document CHEMBL4477183, “Antimicrobial Peptide from the Wild Bee Hylaeus signatus Venom and Its Analogues: Structure-Activity Study and Synergistic Effect with Antibiotics” (J Nat Prod, 2016).

The subject of one data set is Bacillus subtilis. Nature of the data set: Antimicrobial activity against Bacillus subtilis assessed as reduction in bacterial growth after 20 hrs by […]. The format is functional. The essentials: (§1)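 Broth microdilution in LB (YPG for C. albicans) with 2-fold serial dilutions, final 0.1–100 μM. Mid-log cells grown 3–5 h at 37 °C were added at about 5 × 10^5 cfu/mL, then incubated 20 h at 37 °C with shaking. A540 was read every 15 min to build growth curves. Medium with cells served as growth control; at least three runs in duplicate.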

Data set [1] concerns Pseudomonas aeruginosa. Nature of the data set: Antimicrobial activity against Pseudomonas aeruginosa 5482 assessed as reduction in bacterial growth after 20 hrs […]. To be noted: Pseudomonas aeruginosa, 5482, 20 h. The format is functional. The method in brief:
as §1

The nature of data set [2]: Hemolytic activity in human type RBC after 1 hr. The format is ADME, cell-based, Erythrocyte. The note with it: red blood cells (erythrocytes), read-out: LC50. The method in brief: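 Peptides at 2.5–400 μM were incubated with a 4% suspension of human erythrocytes in physiological solution for 1 h at 37 °C, then centrifuged at 250g for 5 min; supernatant A540 was read. Saline-treated cells gave 0% lysis and 0.2% Triton X-100 gave 100%. LC50 is the concentration lysing 50% of cells; duplicates in at least two independent experiments.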

For data set [3], the system named is Staphylococcus aureus. Kind of data set: Antimicrobial activity against Staphylococcus aureus clinical isolates from university hospital in Motol assessed as reduction in bacterial growth after 20 hrs by drop diffusion test. The format is functional.
Data set [4] has as its system Staphylococcus aureus. Kind of data set: Antimicrobial activity against Staphylococcus aureus 6271 assessed as reduction in bacterial growth after 20 hrs by broth microdilution assay. The note with it: Staphylococcus aureus, 6271, 20 h.
For another data set, the system named is Escherichia coli. Nature of the data set: Antimicrobial activity against Escherichia coli assessed as reduction in bacterial growth after 20 hrs by […]. The format is functional. The essentials:
as §1

Data set [5] deals with Staphylococcus aureus. Nature of the data set: Antimicrobial activity against Staphylococcus aureus clinical isolates from Liberec regional hospital assessed as reduction in bacterial growth after 20 hrs by broth microdilution assay. A general note: Broth dilution looks for growth in wells or tubes with falling amounts of substance.
In data set [6] the test system is Pseudomonas aeruginosa. Kind of data set: Antimicrobial activity against Pseudomonas aeruginosa clinical isolates assessed as reduction in bacterial growth after 20 hrs by […]. The format is functional. The method in brief:
as §1

The subject of a further data set is Candida albicans. Nature of the data set: Antifungal activity against Candida albicans assessed as reduction in fungal growth after 20 hrs by […]. The format is functional. The method in brief:
as §1

Data set [7] has as its system Staphylococcus epidermidis. Nature of the data set: Antimicrobial activity against Staphylococcus epidermidis assessed as reduction in bacterial growth after 20 hrs by broth microdilution assay.
In the next data set the test system is Micrococcus luteus. Nature of the data set: Antimicrobial activity against Micrococcus luteus assessed as reduction in bacterial growth after 20 hrs by […]. The format is functional. The essentials:
as §1

In data set [8] the test system is Pseudomonas aeruginosa. Nature of the data set: Antimicrobial activity against Pseudomonas aeruginosa clinical isolates assessed as FIC index in presence of rifampicin after 20 hrs by drop diffusion test. The format is functional.
For data set [9], the system named is Pseudomonas aeruginosa. Nature of the data set: Antimicrobial activity against Pseudomonas aeruginosa clinical isolates assessed as FIC index in presence of tetracycline after 20 hrs by drop diffusion test. The format is functional.

Values after ≈ are worked out from the molar mass of the structure shown.

What is called MIC is the lowest concentration that inhibits growth of the organism. Turning to H-GIMISLMKKLAAHIAK-NH2, the MIC with Bacillus subtilis was at most 7 µM; in the data set on Pseudomonas aeruginosa [1] it was 47 µM; in the data set with Staphylococcus aureus [3], 65 µM; in the data set with Staphylococcus aureus [4], 43 µM; with Escherichia coli it was 12 µM; in the data set on Staphylococcus aureus [5], 35 µM. Also, the minimum inhibitory concentration (MIC) with Pseudomonas aeruginosa [6] was over 100 µM; in the data set with Candida albicans, 12 µM; in data set [7] it was 8.8 µM; with Micrococcus luteus, at most 3 µM. Moreover, the HC50 at 1 h in [2] was 320 µM.

Regarding H-GIMSSLMKKLKAHIAK-NH2, the minimal inhibitory concentration (MIC) in the data set with Bacillus subtilis was at most 7 µM; with Pseudomonas aeruginosa [1] it was 26 µM; in the data set with Staphylococcus aureus [3] it was over 100 µM; with Staphylococcus aureus [4] it was over 100 µM; in the data set with Escherichia coli, 30 µM; with Staphylococcus aureus [5], over 100 µM. Besides, the MIC with Pseudomonas aeruginosa [6] was 47 µM; in the data set on Candida albicans it was 23 µM; in data set [7] it was 16 µM; in the data set on Micrococcus luteus it was at most 3 µM. Moreover, the HC50 at 1 h in data set [2] was over 400 µM. Besides, the “fractional inhibitory concentration index (FICI)” value was determined as 0.21 with Pseudomonas aeruginosa [8] and 0.31 with Pseudomonas aeruginosa [9].

Regarding `CC1(C)S[C@@H]2[C@H](NC(=O)[C@H](N)c3ccc(O)cc3)C(=O)N2[C@H]1C(=O)O` [AMOXICILLIN], the MIC with Pseudomonas aeruginosa [1] was over 100 µM; in the data set with Staphylococcus aureus [3], 3.5 µM (≈ 1.28 µg/mL); in the data set on Staphylococcus aureus [4], 17 µM (≈ 6.21 µg/mL); in the data set on Escherichia coli it was 2.7 µM (≈ 0.987 µg/mL); in the data set with Staphylococcus aureus [5], 35 µM (≈ 12.8 µg/mL); with Pseudomonas aeruginosa [6] it was over 100 µM. The minimum inhibitory concentration (MIC) in data set [7] stood at 35 µM (≈ 12.8 µg/mL).

Consider H-GILSSLWKKPKKIIAK-NH2, for which the MIC in the data set with Bacillus subtilis was 49 µM; in the data set on Pseudomonas aeruginosa [1], 98 µM; in the data set with Staphylococcus aureus [3] it was over 100 µM; in the data set on Staphylococcus aureus [4], over 100 µM; in the data set with Escherichia coli, over 100 µM; with Staphylococcus aureus [5], over 100 µM. For the same molecule, the MIC in the data set with Pseudomonas aeruginosa [6] is over 100 µM; in the data set with Candida albicans, over 100 µM; in data set [7], over 100 µM; in the data set on Micrococcus luteus, 5.8 µM. Moreover, the HC50 at 1 h in data set [2] is over 400 µM.

Consider H-GIMSSLMKKLAAHIKK-NH2, for which the minimal inhibitory concentration (MIC) with Bacillus subtilis is at most 7 µM; in the data set with Pseudomonas aeruginosa [1] it was 23 µM; in the data set with Staphylococcus aureus [3], 90 µM; in the data set with Staphylococcus aureus [4] it was 85 µM; in the data set on Escherichia coli, 20 µM; in the data set on Staphylococcus aureus [5], 77 µM. For the same molecule, the MIC in the data set on Pseudomonas aeruginosa [6] is 46 µM; in the data set on Candida albicans it was 5 µM; in [7] it was 11 µM; with Micrococcus luteus, at most 3 µM. The HC50 at 1 h in data set [2] is over 400 µM.

For H-GIMSSLMKKLKKHIAK-NH2, the MIC was at most 7 µM in the data set on Bacillus subtilis; 6.4 µM with Pseudomonas aeruginosa [1]; over 100 µM in the data set on Staphylococcus aureus [3]; over 100 µM in the data set with Staphylococcus aureus [4]; 26 µM in the data set on Escherichia coli; over 100 µM in the data set on Staphylococcus aureus [5]. For the same molecule, the MIC in the data set on Pseudomonas aeruginosa [6] was 17 µM; with Candida albicans, 12 µM; in [7], 10 µM; in the data set on Micrococcus luteus, at most 3 µM. Also, in data set [2], the HC50 at 1 h was over 400 µM. The “fractional inhibitory concentration index (FICI)” value worked out at 0.23 in the data set on Pseudomonas aeruginosa [8] and 0.39 in the data set with Pseudomonas aeruginosa [9].

As to H-GIMSSLMKKLAAHIAK-NH2, the minimum inhibitory concentration (MIC) is at most 7 µM in the data set with Bacillus subtilis; 20 µM in the data set with Pseudomonas aeruginosa [1]; 64 µM in the data set on Staphylococcus aureus [3]; 63 µM with Staphylococcus aureus [4]; 15 µM in the data set with Escherichia coli; 53 µM in the data set on Staphylococcus aureus [5]. For the same molecule, the MIC in the data set with Pseudomonas aeruginosa [6] was 68 µM; in the data set on Candida albicans it was 18 µM; in [7], 13 µM; in the data set with Micrococcus luteus it was at most 3 µM. The HC50 at 1 h in [2] was over 400 µM. The results for the “fractional inhibitory concentration index (FICI)” value with Pseudomonas aeruginosa [8] and in the data set with Pseudomonas aeruginosa [9] were 0.26 and 0.56, respectively.
